Test results: ChEMBL document CHEMBL1139348, “Identification and optimization of a novel inhibitor of mitochondrial calpain 10” (J Med Chem, 2009)
The source made the active and inactive calls. The calls are words filed in the database; no cut-off is given here. Where a SMILES comes first, the peptide text is derived from it. The star is where a group is joined. X1 = COc1ccc(S*)cc1; SEt = CCS*

Columns and labels:
[1] = Inhibition of calpain-10 in rabbit mitochondrial matrix fractions by spectrofluorimetry; design: species or system Oryctolagus cuniculus
Summary of the method: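 Matrix fraction from Percoll/sucrose-purified rabbit renal cortical mitochondria, stored at -80°C. Matrix added to activity buffer, then inhibitor at various concentrations and sLLVY-AMC (50 µM); AMC hydrolysis followed spectrofluorometrically under linear conditions. IC50 from means of at least 3 separate experiments.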

Oryctolagus cuniculus [2] = species: Oryctolagus cuniculus; assay: Inhibition of calpain-10 in rabbit mitochondrial matrix fractions at 1 uM preincubated for 5 mins in presence of 1 mM dithiothreitol by spectrofluorimetry
Summary of the method: (§1)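 Rabbit renal mitochondrial matrix preincubated 15 min with inhibitor (1 µM), activity on sLLVY-AMC measured 5 min; then BME (1 mM) or DTT (1 mM) added for 5 min and AMC release monitored for another 5 min. Mean and SE, n ≥ 3.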

Oryctolagus cuniculus [3] = species: Oryctolagus cuniculus; assay: Inhibition of calpain-10 in rabbit mitochondrial matrix fractions at 1 uM preincubated for 5 mins by spectrofluorimetry
Oryctolagus cuniculus [4] = species: Oryctolagus cuniculus; assay: Inhibition of calpain-10 in rabbit mitochondrial matrix fractions at 1 uM preincubated for 5 mins in presence of 1 mM beta-mercaptoethanol by spectrofluorimetry; summary of the method: as §1

| Structure (SMILES) | IC50 [1] [nM] | other results |
| --- | --- | --- |
| CSC[C@H](N)C(=O)N[C@@H](Cc1ccc(O)cc1)C(=O)NCC(=O)N[C@@H](C)C(=O)N[C@@H](CCCCN)C(=O)O (H-C(Me)YGAK-OH) | > 100000 |  |
| CCSSC[C@H](N)C(=O)N[C@@H](Cc1ccc(O)cc1)C(=O)NCC(=O)N[C@@H](C)C(=O)N[C@@H](CCCCN)C(=O)O (H-C(SEt)YGAK-OH) | 2000 |  |
| COc1ccc(SSC[C@H](N)C(=O)N[C@@H](Cc2ccc(O)cc2)C(=O)NCC(=O)N[C@@H](C)C(=O)N[C@@H](CCCCN)C(=O)O)cc1 (H-C(X1)YGAK-OH) | 60 |  |
| C[C@H](NC(=O)CNC(=O)[C@H](C)NC(=O)[C@@H](N)CS)C(=O)N[C@@H](CCCCN)C(=O)O (H-CAGAK-OH) | 2000 |  |
| CC(C)[C@H](NC(=O)[C@@H](N)CS)C(=O)NCC(=O)N[C@@H](C)C(=O)N[C@@H](CCCCN)C(=O)O (H-CVGAK-OH) | > 40000 |  |
| C[C@H](NC(=O)CNC(=O)[C@H](Cc1ccc(O)cc1)NC(=O)[C@@H](N)CS)C(=O)O (H-CYGA-OH) | > 100000 |  |
| C[C@H](NC(=O)CNC(=O)[C@H](Cc1ccc(O)cc1)NC(=O)[C@@H](N)CS)C(=O)N[C@@H](CCCCN)C(=O)O (H-CYGAK-OH) | 100 | Activity (Oryctolagus cuniculus [2]): inactive; inhibition (Oryctolagus cuniculus [3]): 90%; Activity (Oryctolagus cuniculus [4]): inactive |
| N=C(N)NCCC[C@H](NC(=O)CNC(=O)[C@H](Cc1ccc(O)cc1)NC(=O)[C@@H](N)CS)C(=O)N[C@@H](CCCCN)C(=O)O (H-CYGRK-OH) | 240 |  |
| N=C(N)NCCC[C@H](NC(=O)CNC(=O)[C@H](Cc1ccc(O)cc1)NC(=O)[C@@H](N)CS)C(=O)N[C@@H](CCCCN)C(=O)N[C@@H](CCCCN)C(=O)O (H-CYGRKK-OH) | 290 |  |
| C[C@H](NC(=O)CNC(=O)[C@@H](N)Cc1ccc(O)cc1)C(=O)N[C@@H](CCCCN)C(=O)O (H-YGAK-OH) | > 100000 |  |
| CCCC[C@@H](C=O)NC(=O)[C@H](CC(C)C)NC(=O)OCc1ccccc1 [CALPEPTIN] | 4 |  |
